Laboratory results from ChEMBL document CHEMBL1122187, “Synthesis and antiviral activity of certain carbamoylpyrrolopyrimidine and pyrazolopyrimidine nucleosides” (1982).

Columns and labels:
HEp-2 [1] = assay: In vitro antiviral activity against herpes simplex type 1 (HSV-1) virus was determined in human laryngeal epithelioma (HEp-2,H)expressed as virus rating. Toxic level(100 ug/mL); format: functional
Outline: (§1)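 Cell monolayers (18 h) infected with 320 TCID50 of virus. Compound was added within 15–30 min at half-log dilutions from 1000 to 1 μg/mL. After 72 h at 37 °C in 5% CO2, CPE was scored 0–4 by microscopy. VR = sum of (virus control − treated) scores, halved at partially toxic levels, divided by 10 × test cups per drug level.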

HEp-2 [2] = assay: In vitro antiviral activity against vaccinia(VV) virus was determined in human laryngeal epithelioma (HEp-2,H)expressed as virus rating. Toxic level(100 ug/mL); format: functional; outline: as §1
Vero [3] = assay: In vitro antiviral activity against vaccinia(VV) virus was determined in african green monkey kidney (vero,V) expressed as virus rating. Toxic level(>1000 ug/mL); format: functional, Chlorocebus sabaeus; outline: as §1
Vero [4] = assay: In vitro antiviral activity against herpes simplex type 1 (HSV-1) virus was determined in african green monkey kidney (vero,V) expressed as virus rating. Toxic level(>1000 ug/mL); format: functional, Chlorocebus sabaeus; outline: as §1
Vero [5] = assay: In vitro antiviral activity against parainfluenza type 3(para 3) virus was determined in african green monkey kidney (vero,V) expressed as virus rating. Toxic level(>1000 ug/mL); format: functional, Chlorocebus sabaeus; outline: as §1
HEp-2 [6] = assay: In vitro antiviral activity against parainfluenza type 3 (para3) virus was determined in human laryngeal epithelioma (HEp-2,H)expressed as virus rating. Toxic level(100 ug/mL); format: functional; outline: as §1
Vero [7] = assay: Percentage plaque reduction was determined against rift valley fever(RVF) virus in african green monkey kidney (vero,V) at a conc of 100-250 ug/mL; format: functional, Chlorocebus sabaeus
Vero [8] = assay: Percentage plaque reduction was determined against rift valley fever(RVF) virus in african green monkey kidney (vero,V) at a conc of 25-100 ug/mL; format: functional, Chlorocebus sabaeus
Vero [9] = assay: Percentage plaque reduction was determined against Sandfly fever (SF) virus in african green monkey kidney (vero,V) at a conc of 100-250 ug/mL; format: functional, Chlorocebus sabaeus
Vero [10] = assay: Percentage plaque reduction was determined against Sandfly fever (SF) virus in african green monkey kidney (vero,V) at a conc of 25-100 ug/mL; format: functional, Chlorocebus sabaeus
Vero [11] = assay: Percentage plaque reduction was determined against yellow fever(YF) virus in african green monkey kidney (vero,V); 61-90; format: functional, Chlorocebus sabaeus
Vero [12] = assay: In vitro antiviral activity against herpes simplex type 1 (HSV-1) virus was determined in african green monkey kidney (vero,V) expressed as virus rating.; format: functional, Chlorocebus sabaeus; outline: as §1
Vero [13] = assay: Percentage plaque reduction was determined against rift valley fever(RVF) virus in african green monkey kidney (vero,V) at a conc of 250-500 ug/mL; format: functional, Chlorocebus sabaeus
Vero [14] = assay: Percentage plaque reduction was determined against Sandfly fever (SF) virus in african green monkey kidney (vero,V) at a conc of 250-500 ug/mL; format: functional, Chlorocebus sabaeus
Vero [15] = assay: Percentage plaque reduction was determined against Sandfly fever (SF) virus in african green monkey kidney (vero,V) at a conc of <25 ug/mL; format: functional, Chlorocebus sabaeus
Vero [16] = assay: Percentage plaque reduction was determined against pichinde(PICH) virus in african green monkey kidney (vero,V); format: functional, Chlorocebus sabaeus
Outline: (§2)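 Infected Vero 24-well monolayers: virus adsorbed 1 h at 37 °C, then overlaid with agar holding dilutions of compound and incubated again at 37 °C with CO₂. Plaques were stained with crystal violet and counted. Inhibition was scored as % plaque reduction bands (10-30%, 31-60%, 61-90%), each tied to a drug concentration range.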

Vero [17] = assay: Percentage plaque reduction was determined against rift valley fever(RVF) virus in african green monkey kidney (vero,V) at a conc of <25 ug/mL; format: functional, Chlorocebus sabaeus
Vero [18] = assay: Percentage plaque reduction was determined against venezuelan equine encephalitis (VEE) virus in african green monkey kidney (vero,V) at a conc of <25 ug/mL; format: functional, Chlorocebus sabaeus
Vero [19] = assay: In vitro antiviral activity against parainfluenza type 3(para 3) virus was determined in african green monkey kidney (vero,V) expressed as virus rating.; format: functional, Chlorocebus sabaeus; outline: as §1
Vero [20] = assay: In vitro antiviral activity against vaccinia(VV) virus was determined in african green monkey kidney (vero,V) expressed as virus rating.; format: functional, Chlorocebus sabaeus; outline: as §1
Vero [21] = assay: Percentage plaque reduction was determined against venezuelan equine encephalitis (VEE) virus in african green monkey kidney (vero,V) at a conc of 100-250 ug/mL; format: functional, Chlorocebus sabaeus
Vero [22] = assay: Percentage plaque reduction was determined against venezuelan equine encephalitis (VEE) virus in african green monkey kidney (vero,V) at a conc of 25-100 ug/mL; format: functional, Chlorocebus sabaeus
Vero [23] = assay: Percentage plaque reduction was determined against venezuelan equine encephalitis (VEE) virus in african green monkey kidney (vero,V) at a conc of 250-500 ug/mL; format: functional, Chlorocebus sabaeus
Vero [24] = assay: Percentage plaque reduction was determined against rift valley fever(RVF) virus in african green monkey kidney (vero,V) at a conc of 100-250 ug/mL. Toxic level(10 ug/mL); format: functional, Chlorocebus sabaeus
Vero [25] = assay: Percentage plaque reduction was determined against rift valley fever(RVF) virus in african green monkey kidney (vero,V) at a conc of 25-100 ug/mL. Toxic level(10 ug/mL); format: functional, Chlorocebus sabaeus
Vero [26] = assay: Percentage plaque reduction was determined against rift valley fever(RVF) virus in african green monkey kidney (vero,V) at a conc of 250-500 ug/mL. Toxic level(10 ug/mL); format: functional, Chlorocebus sabaeus
Vero [27] = assay: Percentage plaque reduction was determined against rift valley fever(RVF) virus in african green monkey kidney (vero,V) at a conc of <25 ug/mL. Toxic level(10 ug/mL); format: functional, Chlorocebus sabaeus
Vero [28] = assay: Percentage plaque reduction was determined against venezuelan equine encephalitis (VEE) virus in african green monkey kidney (vero,V) at a conc of 100-250 ug/mL. Toxic level(10 ug/mL); format: functional, Chlorocebus sabaeus
Vero [29] = assay: Percentage plaque reduction was determined against venezuelan equine encephalitis (VEE) virus in african green monkey kidney (vero,V) at a conc of 25-100 ug/mL. Toxic level(10 ug/mL); format: functional, Chlorocebus sabaeus
Vero [30] = assay: Percentage plaque reduction was determined against Sandfly fever (SF) virus in african green monkey kidney (vero,V) at a conc of 100-250 ug/mL. Toxic level(10 ug/mL); format: functional, Chlorocebus sabaeus
Vero [31] = assay: Percentage plaque reduction was determined against Sandfly fever (SF) virus in african green monkey kidney (vero,V) at a conc of 25-100 ug/mL. Toxic level(10 ug/mL); format: functional, Chlorocebus sabaeus
Vero [32] = assay: Percentage plaque reduction was determined against Sandfly fever (SF) virus in african green monkey kidney (vero,V) at a conc of 250-500 ug/mL. Toxic level(10 ug/mL); format: functional, Chlorocebus sabaeus
Vero [33] = assay: Percentage plaque reduction was determined against Sandfly fever (SF) virus in african green monkey kidney (vero,V) at a conc of <25 ug/mL. Toxic level(10 ug/mL); format: functional, Chlorocebus sabaeus; outline: as §2
Vero [34] = assay: Percentage plaque reduction was determined against pichinde(PICH) virus in african green monkey kidney (vero,V).Toxic level(10 ug/mL); format: functional, Chlorocebus sabaeus; outline: as §2
Vero [35] = assay: In vitro antiviral activity against herpes simplex type 1 (HSV-1) virus was determined in african green monkey kidney (vero,V) expressed as virus rating. Toxic level(10 ug/mL); format: functional, Chlorocebus sabaeus; outline: as §1
Vero [36] = assay: Percentage plaque reduction was determined against venezuelan equine encephalitis (VEE) virus in african green monkey kidney (vero,V) at a conc of 250-500 ug/mL. Toxic level(10 ug/mL); format: functional, Chlorocebus sabaeus
Vero [37] = assay: Percentage plaque reduction was determined against yellow fever (YF) virus in african green monkey kidney (vero,V).Toxic level(10 ug/mL); format: functional, Chlorocebus sabaeus
HEp-2 [38] = assay: In vitro antiviral activity against parainfluenza type 3(para 3) virus was determined in human laryngeal epithelioma (HEp-2,H)expressed as virus rating. Toxic level(100 ug/mL); format: functional; outline: as §1
Vero [39] = assay: In vitro antiviral activity against vaccinia(VV) virus was determined in african green monkey kidney (vero,V) expressed as virus rating. Toxic level(100 ug/mL); format: functional, Chlorocebus sabaeus; outline: as §1
Vero [40] = assay: In vitro antiviral activity against parainfluenza type 3(para 3) virus was determined in african green monkey kidney (vero,V) expressed as virus rating. Toxic level(100 ug/mL); format: functional, Chlorocebus sabaeus; outline: as §1
Vero [41] = assay: In vitro antiviral activity against herpes simplex type 1 (HSV-1) virus was determined in african green monkey kidney (vero,V) expressed as virus rating. Toxic level(100 ug/mL); format: functional, Chlorocebus sabaeus; outline: as §1

CSc1ncnc2c1ccn2[C@@H]1O[C@H](CO)[C@@H](O)[C@H]1O
Virus rating (HEp-2 [1]): 1.3
Virus rating (HEp-2 [2]): 1.4
Virus rating (Vero [3]): 1
Virus rating (Vero [4]): 0.5
Virus rating (Vero [5]): 0.9
Virus rating (HEp-2 [6]): 1.5

CSc1ncnc2c([C@@H]3O[C@H](COC(C)=O)[C@@H](OC(C)=O)[C@H]3OC(C)=O)n[nH]c12
Plaque reduction (Vero [7]): 0%
Plaque reduction (Vero [8]): 0%
Plaque reduction (Vero [9]): 0%
Plaque reduction (Vero [10]): 0%
Plaque reduction (Vero [11]): 61%
Virus rating (Vero [12]): 0.6
Plaque reduction (Vero [13]): 0%
Plaque reduction (Vero [14]): 0%
Plaque reduction (Vero [15]): 0%
Plaque reduction (Vero [16]): 0%
Plaque reduction (Vero [17]): 0%
Plaque reduction (Vero [18]): 0%
Virus rating (Vero [19]): 1
Virus rating (Vero [20]): 1.2
Plaque reduction (Vero [21]): 0%
Plaque reduction (Vero [22]): 0%
Plaque reduction (Vero [23]): 0%

O=C1N=CN=C2C([C@@H]3O[C@H](CO)[C@@H](O)[C@H]3O)=NNC12 (some centres undefined)
Plaque reduction (Vero [24]): 0%
Plaque reduction (Vero [25]): 0%
Plaque reduction (Vero [26]): 0%
Plaque reduction (Vero [27]): 0%
Plaque reduction (Vero [28]): 0%
Plaque reduction (Vero [29]): 0%
Plaque reduction (Vero [30]): 0%
Plaque reduction (Vero [31]): 0%
Plaque reduction (Vero [32]): 0%
Plaque reduction (Vero [33]): 0%
Plaque reduction (Vero [34]): >90%
Virus rating (Vero [35]): 0.1
Plaque reduction (Vero [36]): 0%
Plaque reduction (Vero [18]): 0%
Plaque reduction (Vero [37]): 0%

NC(=O)c1ncnc2c([C@@H]3O[C@H](CO)[C@@H](O)[C@H]3O)n[nH]c12
Virus rating (HEp-2 [1]): 0
Virus rating (HEp-2 [38]): 0.4
Virus rating (HEp-2 [2]): 0.8
Virus rating (Vero [39]): 0.6
Virus rating (Vero [40]): 0
Virus rating (Vero [41]): 0
